Measured values taken from ChEMBL document CHEMBL1641374, “Synthesis of antiproliferative flavones from calycopterin, major flavonoid of Calycopteris floribunda Lamk” (Bioorg Med Chem, 2011).
One block for each compound: values may come before it.

Key:
[1] = tested on: KB; test: Cytotoxicity against human KB cells after 72 hrs by MTS assay; assay type: functional, cell-based
[2] = tested on: KB; test: Cytotoxicity against human KB cells at 10^-6 M after 72 hrs by MTS assay; assay type: functional
In short: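 KB cells in D-MEM with 10% FCS were seeded at 600 cells/well and dosed 24 h later with flavone at 10^-6 M in DMSO. Controls received DMSO at 1% final. After 72 h, MTS was added for 3 h at 37 °C and A490 read in triplicate. Growth inhibition (%) = (1 − OD treated/OD control)×100.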

[3] = tested on: HepG2; test: Cytotoxicity against human HepG2 cells after 72 hrs by MTS assay; assay type: functional, cell-based; details: HepG2, 72 h
[4] = tested on: KB; test: Induction of cell cycle arrest in human KB cells assessed as accumulation at S phase at 50 nM after 24 hrs by propidium iodide staining-based flow cytometry (reference value: 6.9%); assay type: functional
[5] = tested on: HL-60; test: Induction of apoptosis in human HL60 cells assessed as early apoptosis cells at 50 nM after 48 hrs by annexin-V-PE/7-AAD staining (reference value: 2.5%); assay type: functional
[6] = tested on: PC-3; test: Cytotoxicity against human PC3 cells after 72 hrs by MTS assay; assay type: functional, cell-based; details: PC-3, 72 h
[7] = tested on: SK-OV-3; test: Cytotoxicity against human SKOV3 cells after 72 hrs by MTS assay; assay type: functional, cell-based; details: SK-OV-3, 72 h
[8] = tested on: HL-60; test: Induction of apoptosis in human HL60 cells assessed as late apoptosis cells at 50 nM after24 hrs by annexin-V-PE/7-AAD staining (reference value: 0.2%); assay type: functional
[9] = tested on: SF-268; test: Cytotoxicity against human SF268 cells after 72 hrs by MTS assay; assay type: functional, cell-based; details: SF-268, 72 h
[10] = tested on: KB; test: Induction of cell cycle arrest in human KB cells assessed as accumulation at subG1 phase at 50 nM after 48 hrs by propidium iodide staining-based flow cytometry (reference value: 1.2%); assay type: functional
[11] = tested on: HL-60; test: Induction of apoptosis in human HL60 cells assessed as early apoptosis cells at 50 nM after24 hrs by annexin-V-PE/7-AAD staining (reference value: 2.6%); assay type: functional
[12] = tested on: HT-29; test: Cytotoxicity against human HT-29 cells after 72 hrs by MTS assay; assay type: functional, cell-based; details: HT-29, 72 h
[13] = Cytotoxicity against human MCF7/R cells after 72 hrs by MTS assay; assay type: functional, cell-based; details: MCF7R
[14] = tested on: MIA PaCa-2; test: Cytotoxicity against human MIAPaCa2 cells after 72 hrs by MTS assay; assay type: functional, cell-based; details: MIA PaCa-2, 72 h
[15] = tested on: K562; test: Cytotoxicity against human K562 cells after 72 hrs by MTS assay; assay type: functional, cell-based; details: K562, 72 h
[16] = Cytotoxicity against human HL60R cells after 72 hrs by MTS assay; assay type: functional, cell-based; details: HL-60, 72 h
[17] = tested on: KB; test: Induction of cell cycle arrest in human KB cells assessed as accumulation at S phase at 50 nM after 48 hrs by propidium iodide staining-based flow cytometry (reference value: 18.4%); assay type: functional
[18] = tested on: KB; test: Induction of cell cycle arrest in human KB cells assessed as accumulation at G0/G1phase at 50 nM after 48 hrs by propidium iodide staining-based flow cytometry (reference value: 66.6%); assay type: functional
[19] = tested on: HL-60; test: Induction of apoptosis in human HL60 cells assessed as viable cells at 50 nM after 48 hrs by annexin-V-PE/7-AAD staining (reference value: 97.4%); assay type: functional; details: HL-60, 48 h, read-out: Activity
[20] = tested on: HCT-15; test: Cytotoxicity against human HCT15 cells after 72 hrs by MTS assay; assay type: functional, cell-based; details: HCT-15, 72 h
[21] = tested on: A549; test: Cytotoxicity against human A549 cells after 72 hrs by MTS assay; assay type: functional, cell-based; details: A549, 72 h
[22] = tested on: KB; test: Induction of cell cycle arrest in human KB cells assessed as accumulation at G2/M phase at 50 nM after 48 hrs by propidium iodide staining-based flow cytometry (reference value: 13.8%); assay type: functional
[23] = tested on: KB; test: Induction of cell cycle arrest in human KB cells assessed as accumulation at subG1 phase at 50 nM after 24 hrs by propidium iodide staining-based flow cytometry (reference value: 0.7%); assay type: functional
[24] = tested on: HCT-116; test: Cytotoxicity against human HCT116 cells after 72 hrs by MTS assay; assay type: functional, cell-based; details: HCT-116, 72 h
[25] = Inhibition of sheep brain tubulin polymerization at 2x10'-5 M after 5 mins; design: species or system Ovis aries
In short: (§1)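 Sheep brain microtubule proteins were purified by two assembly/disassembly cycles (37 °C/0 °C) in 100 mM MES pH 6.6, 1 mM EGTA, 0.5 mM MgCl2. Polymerization rate was followed by turbidity at 350 nm, with deoxypodophyllotoxin as reference. Compounds were tested at ~2×10^-5 M for % inhibition, with IC50 determined for selected compounds.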

[26] = tested on: HL-60; test: Induction of apoptosis in human HL60 cells assessed as induction of caspase 3/7 activation at 100 nM relative to control; assay type: functional
In short: (§2)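 HL60 cells (20,000/well) were treated 24 and 48 h with compounds in DMSO. Vehicle and doxorubicine served as controls. Fluorescence (ex 360/em 465 nm) was followed over 3 h.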

[27] = tested on: KB; test: Induction of cell cycle arrest in human KB cells assessed as accumulation at G2/M phase at 50 nM after 24 hrs by propidium iodide staining-based flow cytometry (reference value: 19.6%); assay type: functional
[28] = tested on: HL-60; test: Induction of apoptosis in human HL60 cells assessed as late apoptosis cells at 50 nM after 48 hrs by annexin-V-PE/7-AAD staining (reference value: 0.1%); assay type: functional
[29] = tested on: HL-60; test: Induction of apoptosis in human HL60 cells assessed as viable cells at 50 nM after24 hrs by annexin-V-PE/7-AAD staining (reference value: 97.2%); assay type: functional; details: read-out: Activity
[30] = tested on: HL-60; test: Cytotoxicity against human HL60 cells after 72 hrs by MTS assay; assay type: functional, cell-based; details: HL-60, 72 h
[31] = tested on: KB; test: Induction of cell cycle arrest in human KB cells assessed as accumulation at G0/G1phase at 50 nM after 24 hrs by propidium iodide staining-based flow cytometry (reference value: 72.9%); assay type: functional
[32] = tested on: OVCAR-8; test: Cytotoxicity against human OVCAR8 cells after 72 hrs by MTS assay; assay type: functional, cell-based; details: OVCAR-8, 72 h
[33] = organism: Ovis aries; test: Inhibition of sheep brain tubulin polymerization after 5 mins; in short: as §1
[34] = tested on: HL-60; test: Induction of apoptosis in human HL60 cells assessed as induction of caspase 3/7 activation at 100 uM relative to control; assay type: functional; in short: as §2

Structure (SMILES): COc1ccc(-c2oc3c(OC)c(OC)c(O)c(O)c3c(=O)c2OC)cc1N
- IC50 [1]: 10000 nM
- Activity [2]: 38%

Structure (SMILES): COc1ccc(-c2oc3c(OC)c(OC)c(OC)c(O)c3c(=O)c2OC)cc1C#N
- Activity [2]: <=13%

Structure (SMILES): COc1c(I)cc(-c2oc3c(OC)c(OC)c(OC)c(O)c3c(=O)c2OC)cc1I
- Activity [2]: <=13%

Structure (SMILES): COc1ccc(-c2oc3c(OC)c(OC)c(OC)c(O)c3c(=O)c2OC)cc1CO
- Activity [2]: <=13%

- IC50 [25]: 13000 nM
Structure (SMILES): COc1ccc(-c2oc3c(OC)c(OC)c(OC)c(O)c3c(=O)c2OC)cc1N
- IC50 [3]: 81 nM
- Activity [4]: 19.2%
- Activity [5]: 37.6%
- IC50 [6]: > 1000 nM
- IC50 [7]: 37 nM
- IC50 [1]: 25 nM
- Activity [8]: 2.1%
- Activity [2]: 96%
- IC50 [9]: 400 nM
- Activity [10]: 15.5%
- Activity [11]: 20.7%
- IC50 [12]: 50 nM
- IC50 [13]: 34 nM
- IC50 [14]: 33 nM
- IC50 [15]: 9 nM
- IC50 [16]: 14 nM
- Activity [17]: 32%
- Activity [18]: 38.5%
- viability at 0.05 µM [19]: 60.1%
- IC50 [20]: 12 nM
- IC50 [21]: 32 nM
- Activity [22]: 14%
- Activity [23]: 7.3%
- IC50 [24]: 25 nM
- fold change (FC) [26]: 3.2
- Activity [27]: 34.5%
- Activity [28]: 2.2%
- viability at 0.05 µM [29]: 77.1%
- IC50 [30]: 36 nM
- Activity [31]: 39.3%
- IC50 [32]: 105 nM

Structure (SMILES): COc1ccc(-c2oc3c(OC)c(OC)c(OC)c(O)c3c(=O)c2OC)cc1N(C)C
- Activity [2]: 13%

Structure (SMILES): COc1ccc(-c2oc3c(OC)c(OC)c(OC)c(O)c3c(=O)c2OC)cc1-c1cc(-c2oc3c(OC)c(OC)c(OC)c(O)c3c(=O)c2OC)ccc1OC
- Activity [2]: <=13%

- IC50 [25]: 8900 nM
- inhibition [33]: 3%
Structure (SMILES): COc1ccc(-c2oc3c(OC)c(OC)c(OC)c(O)c3c(=O)c2OC)cc1O
- IC50 [3]: 174 nM
- Activity [4]: 18.5%
- IC50 [6]: > 1000 nM
- IC50 [7]: 22 nM
- Activity [8]: 0.8%
- Activity [2]: 96%
- IC50 [9]: 186 nM
- Activity [10]: 22.2%
- Activity [11]: 26.7%
- IC50 [12]: 3140 nM
- IC50 [13]: 17 nM
- IC50 [14]: 12 nM
- IC50 [15]: 7 nM
- IC50 [16]: 5 nM
- Activity [17]: 38.6%
- Activity [18]: 27.4%
- viability at 0.05 µM [19]: 30.8%
- IC50 [20]: 14 nM
- IC50 [21]: 58 nM
- Activity [22]: 11.8%
- Activity [23]: 14.9%
- IC50 [24]: 23 nM
- fold change (FC) [26]: 5.7
- Activity [27]: 45.3%
- Activity [28]: 7.2%
- viability at 0.05 µM [29]: 72.4%
- IC50 [30]: 36 nM
- Activity [31]: 21.3%
- IC50 [32]: 40 nM

Structure (SMILES): COc1ccc(-c2oc3c(OC)c(OC)c(OC)c(O)c3c(=O)c2OC)cc1C=O
- Activity [2]: <=13%

- inhibition [33]: 2%
Structure (SMILES): COc1ccc(-c2oc3c(OC)c(OC)c(OC)c(O)c3c(=O)c2OC)cc1 [5-HYDROXYAURANETIN]
- IC50 [1]: 720 nM
- Activity [2]: 73%
- fold change (FC) [34]: 4.5

Structure (SMILES): COc1ccc(-c2oc3c(OC)c(OC)c(OC)c(O)c3c(=O)c2OC)cc1CN(C)C
- Activity [2]: <=13%
